The results in this text go back to ChEMBL document CHEMBL1158827, “Free-radical-scavenging and xanthine oxidase inhibitory constituents from Stereospermum personatum” (J Nat Prod, 2005).

Series [1] is described as follows: Antioxidant activity assessed as DPPH scavenging activity. In kind it is functional. The essentials:
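SC50 is the concentration scavenging 50% of the DPPH free radical under the assay conditions. It was obtained by linear regression over at least five concentrations, each in triplicate, and reported as the mean.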
(In general: Loss of DPPH colour is used to gauge radical scavenging.)

For series [2], the target named is T1, Xanthine dehydrogenase/oxidase (Homo sapiens, UniProt P47989). In words: Inhibition of xanthine oxidase at 50 ug/ml. In short, it runs like this: (§1)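 Single-concentration screen at 50 µg/mL. Samples showing less than 10% activity at this level were not carried forward to IC50 or SC50 determination.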
T1 sequence (P47989 whole entry): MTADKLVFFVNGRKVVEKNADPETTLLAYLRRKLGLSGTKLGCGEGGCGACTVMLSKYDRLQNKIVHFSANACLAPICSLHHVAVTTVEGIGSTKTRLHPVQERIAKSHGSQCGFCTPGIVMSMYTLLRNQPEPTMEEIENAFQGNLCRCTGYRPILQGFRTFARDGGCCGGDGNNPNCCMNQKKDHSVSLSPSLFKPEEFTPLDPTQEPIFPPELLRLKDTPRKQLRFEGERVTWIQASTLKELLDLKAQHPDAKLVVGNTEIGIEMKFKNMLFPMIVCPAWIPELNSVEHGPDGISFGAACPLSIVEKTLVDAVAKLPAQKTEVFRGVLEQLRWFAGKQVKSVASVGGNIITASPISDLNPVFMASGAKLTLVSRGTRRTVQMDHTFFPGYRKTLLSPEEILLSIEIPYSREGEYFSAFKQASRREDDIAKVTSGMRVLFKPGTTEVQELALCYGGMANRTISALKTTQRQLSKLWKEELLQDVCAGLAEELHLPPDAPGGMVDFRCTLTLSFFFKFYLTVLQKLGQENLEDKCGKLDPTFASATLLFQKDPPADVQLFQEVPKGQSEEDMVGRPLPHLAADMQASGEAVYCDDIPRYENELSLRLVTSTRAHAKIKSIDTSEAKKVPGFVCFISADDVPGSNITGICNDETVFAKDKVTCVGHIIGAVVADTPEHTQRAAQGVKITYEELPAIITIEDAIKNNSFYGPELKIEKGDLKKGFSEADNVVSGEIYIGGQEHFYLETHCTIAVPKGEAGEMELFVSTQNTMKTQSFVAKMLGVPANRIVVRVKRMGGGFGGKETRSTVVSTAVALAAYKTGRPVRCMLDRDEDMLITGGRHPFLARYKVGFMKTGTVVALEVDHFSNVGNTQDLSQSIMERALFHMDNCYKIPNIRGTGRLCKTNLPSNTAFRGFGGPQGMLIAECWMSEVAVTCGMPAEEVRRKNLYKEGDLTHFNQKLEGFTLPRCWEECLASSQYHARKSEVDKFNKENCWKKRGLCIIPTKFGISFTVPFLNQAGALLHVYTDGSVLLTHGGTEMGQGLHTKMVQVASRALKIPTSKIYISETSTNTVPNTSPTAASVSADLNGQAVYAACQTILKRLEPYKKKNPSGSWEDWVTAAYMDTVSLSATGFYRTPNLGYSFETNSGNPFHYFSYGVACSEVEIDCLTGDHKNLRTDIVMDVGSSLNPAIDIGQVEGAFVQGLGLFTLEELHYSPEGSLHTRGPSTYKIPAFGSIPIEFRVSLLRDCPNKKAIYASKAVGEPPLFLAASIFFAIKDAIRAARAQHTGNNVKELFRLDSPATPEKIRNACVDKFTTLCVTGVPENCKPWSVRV
Series [3] has as its target T1, Xanthine dehydrogenase/oxidase. In words: Inhibition of xanthine oxidase.
Series [4] has the same target. In words: Inhibition of xanthine oxidase at 132 uM.
Series [5] is described as follows: Antioxidant activity assessed as DPPH scavenging activity at 50 ug/ml. In kind it is functional. In short, it runs like this: as §1

Each structure is given as a SMILES string. Active and inactive are the calls of the source. The calls are words filed in the database; no cut-off is given here.

For `COc1cc(COC/C=C/c2cc(OC)c(OC)c(OC)c2)ccc1O`, in series [1], the SC50 was 7.58 µM. Moreover, the Activity result in series [2] is “Not Active”.

On to `COc1cc([C@H]2c3cc(O)c(OC)cc3C[C@@](O)(CO)[C@@H]2CO)ccc1O`, for which the SC50 in series [1] came to 17.4 µM. Further, in series [3], the half-maximal inhibitory concentration (IC50) (as a rule, the point on the concentration scale where inhibition reaches its midpoint) was 101 µM.

Take `COc1cc(C[C@@H]2COC[C@@H]2C(O)c2ccc(O)c(OC)c2)ccc1O` (stereo partly drawn): the SC50 in series [1] was 15.2 µM. In series [3], this compound had an IC50 of 111 µM.

Take `Cc1c(C)c2c(c(C)c1O)CCC(C)(C(=O)O)O2` (stereo not drawn): the SC50 in series [1] turned out to be 15.9 µM.

For the compound `COc1cc(C[C@@H](CO)[C@H](CO)Cc2ccc(O)c(OC)c2)ccc1O` [(+)-SECOISOLARICIRESINOL], the SC50 in series [1] is 12.5 µM. For the same compound, the 50% inhibitory concentration (IC50) in series [3] is 213 µM.

Regarding `COc1cc(/C=C/C(=O)O)ccc1O` [FERULATE], in series [1], the SC50 amounted to 32.5 µM. In addition, in series [2], the Activity result is “Not Active”.

Regarding `COc1cc(C[C@]2(O)CO[C@@H](c3ccc(O)c(OC)c3)[C@@H]2CO)ccc1O` [OLIVIL], the SC50 in series [1] worked out at 15.1 µM. Also, the inhibition (as a rule, how much of the control response was suppressed) at 132 µM in series [4] stood at 23.6%.

Turning to `CC1=CCc2c1cc1c(c2C)C(=O)c2ccccc2C1=O` [STEREQUINONE A], in series [2], the Activity result was “Not Active”. In addition, the outcome in series [5] was inactive.

With `CC(=O)CCc1ccc2c(c1C)C(=O)c1ccccc1C2=O` [STEREQUINONE F], the Activity result in series [2] is given as “Not Active”. For the same compound, the result in series [5] was inactive.

As for `COc1ccc2c(c1)C(=O)c1c(ccc(CCC(C)=O)c1C)C2=O` [STEREQUINONE G], the Activity result in series [2] was “Not Active”. In series [5], the result was inactive.

In the case of `Cc1c(CCC(C)O)ccc2c1C(=O)c1ccccc1C2=O` (stereo not drawn) [STEREQUINONE H], the Activity entry in series [2] is reported as “Not Active”. For the same compound, the outcome in series [5] was inactive.

Consider `COc1ccc2c(c1)C(=O)C1(O)C(=CC3=C(C)CCC3=C1C)C2=O` (stereo not drawn) [STEREQUINONE I], for which the Activity result in series [2] is listed as “Not Active”. For the same compound, the result in series [5] was inactive.
